According to the M2OR odorant receptor database:
Substitutions are numbered along the chain they refer to.

Assays:
Conditions in all cases: stereoisomer not certain
[1] = target: T1, OR4S2 (Homo sapiens) (UniProt Q8NH73)
T1 sequence (whole entry): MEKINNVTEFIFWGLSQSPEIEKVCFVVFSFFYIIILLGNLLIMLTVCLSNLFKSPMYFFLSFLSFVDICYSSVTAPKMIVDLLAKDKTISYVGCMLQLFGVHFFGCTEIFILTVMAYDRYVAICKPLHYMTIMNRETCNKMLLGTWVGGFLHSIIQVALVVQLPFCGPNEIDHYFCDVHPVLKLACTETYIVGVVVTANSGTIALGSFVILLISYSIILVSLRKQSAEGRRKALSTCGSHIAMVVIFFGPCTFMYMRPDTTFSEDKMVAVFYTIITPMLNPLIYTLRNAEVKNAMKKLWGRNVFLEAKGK
Outline: (§1)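 Transient luciferase assays in mammalian cell lines were common, though methods varied by source. The values come from published papers and their supplementary material, with extra details from the original authors when needed. Responsive refers to a measured signal the original authors judged statistically different from baseline, and non-responsive (inactive) to the remainder.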

[2] = target: T2, OR4X1 (Homo sapiens) (UniProt Q8NH49)
T2 sequence (whole entry): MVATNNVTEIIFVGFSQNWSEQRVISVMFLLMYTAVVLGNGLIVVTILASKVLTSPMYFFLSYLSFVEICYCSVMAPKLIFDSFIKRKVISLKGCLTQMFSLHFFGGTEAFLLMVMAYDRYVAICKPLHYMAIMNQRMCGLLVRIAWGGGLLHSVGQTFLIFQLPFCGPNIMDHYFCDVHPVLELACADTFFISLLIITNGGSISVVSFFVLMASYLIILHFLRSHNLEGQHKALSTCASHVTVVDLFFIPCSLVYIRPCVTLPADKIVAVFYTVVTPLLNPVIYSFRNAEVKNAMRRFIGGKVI
Outline: as §1

[3] = target: T3, OR4X2 (Homo sapiens) (UniProt Q8NGF9)
T3 sequence (whole entry): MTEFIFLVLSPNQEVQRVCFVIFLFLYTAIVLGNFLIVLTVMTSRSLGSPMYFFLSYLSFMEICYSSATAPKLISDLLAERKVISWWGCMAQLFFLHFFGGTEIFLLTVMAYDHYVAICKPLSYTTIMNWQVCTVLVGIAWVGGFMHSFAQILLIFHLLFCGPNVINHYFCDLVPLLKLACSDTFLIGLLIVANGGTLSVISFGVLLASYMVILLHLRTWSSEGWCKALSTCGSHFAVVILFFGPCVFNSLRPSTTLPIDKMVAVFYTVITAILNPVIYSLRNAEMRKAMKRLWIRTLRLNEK
Outline: as §1

[4] = target: T4, OR51A2 (Homo sapiens) (UniProt Q8NGJ7)
T4 sequence (whole entry): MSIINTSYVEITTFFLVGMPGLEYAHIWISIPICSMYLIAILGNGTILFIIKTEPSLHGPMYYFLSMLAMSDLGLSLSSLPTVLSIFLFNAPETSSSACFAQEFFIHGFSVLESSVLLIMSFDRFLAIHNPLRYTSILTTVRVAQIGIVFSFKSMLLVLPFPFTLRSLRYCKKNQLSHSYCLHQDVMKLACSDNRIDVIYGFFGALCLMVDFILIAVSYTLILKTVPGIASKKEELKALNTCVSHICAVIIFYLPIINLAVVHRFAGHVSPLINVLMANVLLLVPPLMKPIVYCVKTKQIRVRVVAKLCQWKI
Outline: as §1

[5] = target: T5, OR51A4 (Homo sapiens) (UniProt Q8NGJ6)
T5 sequence (whole entry): T4 sequence (whole entry) with G59E, T94I, S97N, S167N, P227L, E235Q, G267R, M288T, K289N, W311R
Outline: as §1

[6] = target: T6, OR51A7 (Homo sapiens) (UniProt Q8NH64)
T6 sequence (whole entry): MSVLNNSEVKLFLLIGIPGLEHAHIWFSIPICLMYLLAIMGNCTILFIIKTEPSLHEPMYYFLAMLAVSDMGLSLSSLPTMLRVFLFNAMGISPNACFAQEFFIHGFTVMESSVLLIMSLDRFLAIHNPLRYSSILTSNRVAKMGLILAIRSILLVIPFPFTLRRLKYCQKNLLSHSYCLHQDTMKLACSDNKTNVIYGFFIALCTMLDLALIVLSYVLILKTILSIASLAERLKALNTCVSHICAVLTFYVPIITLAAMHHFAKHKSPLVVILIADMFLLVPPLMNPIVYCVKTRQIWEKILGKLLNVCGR
Outline: as §1

[7] = target: T7, OR51B2 (Homo sapiens) (UniProt Q9Y5P1)
T7 sequence (whole entry): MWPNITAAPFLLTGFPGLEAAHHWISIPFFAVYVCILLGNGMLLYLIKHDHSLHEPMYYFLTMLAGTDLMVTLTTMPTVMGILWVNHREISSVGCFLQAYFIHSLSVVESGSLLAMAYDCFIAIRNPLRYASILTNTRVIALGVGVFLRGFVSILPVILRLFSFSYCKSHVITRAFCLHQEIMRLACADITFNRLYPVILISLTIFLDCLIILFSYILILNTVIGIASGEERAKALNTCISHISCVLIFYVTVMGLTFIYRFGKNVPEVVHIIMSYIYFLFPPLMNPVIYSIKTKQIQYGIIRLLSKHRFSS
Outline: as §1

[8] = target: T8, OR51B4 (Homo sapiens) (UniProt Q9Y5P0)
T8 sequence (whole entry): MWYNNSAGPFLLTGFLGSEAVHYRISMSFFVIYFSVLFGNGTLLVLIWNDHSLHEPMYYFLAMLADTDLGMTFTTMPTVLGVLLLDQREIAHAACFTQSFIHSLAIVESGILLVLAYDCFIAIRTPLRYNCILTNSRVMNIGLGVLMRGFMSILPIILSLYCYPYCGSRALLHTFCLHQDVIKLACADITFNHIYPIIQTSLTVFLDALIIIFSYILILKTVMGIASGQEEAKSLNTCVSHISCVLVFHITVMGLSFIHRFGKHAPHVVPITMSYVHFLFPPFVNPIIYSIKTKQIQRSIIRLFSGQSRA
Outline: as §1

[9] = target: T9, OR51B5 (Homo sapiens) (UniProt Q9H339)
T9 sequence (whole entry): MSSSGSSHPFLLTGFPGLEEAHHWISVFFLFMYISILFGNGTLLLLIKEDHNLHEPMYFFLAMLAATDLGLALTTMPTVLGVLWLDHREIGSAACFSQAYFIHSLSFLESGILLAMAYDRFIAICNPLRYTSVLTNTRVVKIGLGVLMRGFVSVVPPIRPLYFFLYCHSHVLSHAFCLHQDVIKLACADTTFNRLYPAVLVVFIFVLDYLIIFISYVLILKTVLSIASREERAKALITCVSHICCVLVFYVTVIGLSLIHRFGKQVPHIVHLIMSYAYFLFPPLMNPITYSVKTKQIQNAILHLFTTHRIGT
Outline: as §1

[10] = target: T10, OR51B6 (Homo sapiens) (UniProt Q9H340)
T10 sequence (whole entry): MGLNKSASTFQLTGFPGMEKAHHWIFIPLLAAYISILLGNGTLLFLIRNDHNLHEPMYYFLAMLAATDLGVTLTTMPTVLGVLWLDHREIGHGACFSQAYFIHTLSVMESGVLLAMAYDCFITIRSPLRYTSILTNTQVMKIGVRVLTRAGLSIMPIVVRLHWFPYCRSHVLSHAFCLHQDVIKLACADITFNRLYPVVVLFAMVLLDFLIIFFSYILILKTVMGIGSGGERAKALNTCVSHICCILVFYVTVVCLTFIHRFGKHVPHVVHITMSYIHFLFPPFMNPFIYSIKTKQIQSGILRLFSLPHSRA
Outline: as §1

[11] = target: T11, OR51D1 (Homo sapiens) (UniProt Q8NGF3)
T11 sequence (whole entry): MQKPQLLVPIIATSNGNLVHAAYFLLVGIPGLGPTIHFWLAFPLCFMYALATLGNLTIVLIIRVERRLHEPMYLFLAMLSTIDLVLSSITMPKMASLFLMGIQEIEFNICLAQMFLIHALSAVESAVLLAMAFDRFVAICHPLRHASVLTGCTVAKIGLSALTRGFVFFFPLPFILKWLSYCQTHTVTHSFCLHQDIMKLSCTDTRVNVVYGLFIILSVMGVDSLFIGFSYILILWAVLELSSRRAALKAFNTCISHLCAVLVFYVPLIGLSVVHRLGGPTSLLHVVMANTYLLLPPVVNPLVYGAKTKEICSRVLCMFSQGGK
Outline: as §1

[12] = target: T12, OR51E1 (Homo sapiens) (UniProt Q8TCB6)
T12 sequence (whole entry): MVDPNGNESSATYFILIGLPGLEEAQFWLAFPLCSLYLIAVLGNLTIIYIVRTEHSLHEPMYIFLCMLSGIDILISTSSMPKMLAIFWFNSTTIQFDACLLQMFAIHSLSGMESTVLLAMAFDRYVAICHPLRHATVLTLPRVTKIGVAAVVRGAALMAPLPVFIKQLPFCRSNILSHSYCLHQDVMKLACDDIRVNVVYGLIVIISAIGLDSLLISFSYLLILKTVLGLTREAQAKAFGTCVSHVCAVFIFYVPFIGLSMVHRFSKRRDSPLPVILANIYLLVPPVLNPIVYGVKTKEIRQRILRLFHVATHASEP
Outline: as §1

[13] = target: T13, OR51E2 (Homo sapiens) (UniProt Q9H255)
T13 sequence (whole entry): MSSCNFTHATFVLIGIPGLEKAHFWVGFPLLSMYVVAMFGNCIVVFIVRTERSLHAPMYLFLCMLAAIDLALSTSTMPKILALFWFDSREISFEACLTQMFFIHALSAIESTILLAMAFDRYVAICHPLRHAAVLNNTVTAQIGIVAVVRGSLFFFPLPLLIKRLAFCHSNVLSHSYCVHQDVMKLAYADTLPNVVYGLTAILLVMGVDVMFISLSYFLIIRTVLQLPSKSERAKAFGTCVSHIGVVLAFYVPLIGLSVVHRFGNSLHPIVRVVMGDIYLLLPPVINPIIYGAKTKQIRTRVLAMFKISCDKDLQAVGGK
Outline: as §1

[14] = target: T14, OR51F1 (Homo sapiens) (UniProt A6NGY5)
T14 sequence (whole entry): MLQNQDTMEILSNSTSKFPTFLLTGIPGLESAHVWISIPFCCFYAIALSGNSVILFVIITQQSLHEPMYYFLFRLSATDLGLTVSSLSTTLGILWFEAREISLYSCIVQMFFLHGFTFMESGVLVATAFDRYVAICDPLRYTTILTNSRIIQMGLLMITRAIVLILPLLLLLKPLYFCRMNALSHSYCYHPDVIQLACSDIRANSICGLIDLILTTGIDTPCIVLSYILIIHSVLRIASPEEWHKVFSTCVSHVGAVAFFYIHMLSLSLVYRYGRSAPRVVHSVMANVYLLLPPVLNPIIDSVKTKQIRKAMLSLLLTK
Outline: as §1

[15] = target: T15, OR51F2 (Homo sapiens) (UniProt Q8NH61)
T15 sequence (whole entry): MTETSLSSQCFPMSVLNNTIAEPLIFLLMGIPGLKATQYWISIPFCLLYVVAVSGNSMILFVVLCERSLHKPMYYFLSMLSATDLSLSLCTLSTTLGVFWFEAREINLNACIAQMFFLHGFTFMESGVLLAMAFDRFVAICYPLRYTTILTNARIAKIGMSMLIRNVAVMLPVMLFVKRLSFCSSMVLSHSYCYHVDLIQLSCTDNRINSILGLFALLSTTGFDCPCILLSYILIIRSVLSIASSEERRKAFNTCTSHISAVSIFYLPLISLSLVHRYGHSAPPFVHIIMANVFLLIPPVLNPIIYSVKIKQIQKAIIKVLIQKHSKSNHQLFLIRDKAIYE
Outline: as §1

[16] = target: T16, OR51G1 (Homo sapiens) (UniProt Q8NGK1)
T16 sequence (whole entry): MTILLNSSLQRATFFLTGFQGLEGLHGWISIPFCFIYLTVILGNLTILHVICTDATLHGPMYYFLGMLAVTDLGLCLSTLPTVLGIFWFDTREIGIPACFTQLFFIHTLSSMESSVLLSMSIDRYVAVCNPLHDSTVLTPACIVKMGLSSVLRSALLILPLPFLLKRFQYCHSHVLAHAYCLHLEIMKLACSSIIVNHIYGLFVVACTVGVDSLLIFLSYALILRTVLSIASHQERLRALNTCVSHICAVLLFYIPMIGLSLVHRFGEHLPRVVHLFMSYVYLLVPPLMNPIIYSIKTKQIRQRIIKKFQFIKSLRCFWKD
Outline: as §1

[17] = target: T17, OR51G2 (Homo sapiens) (UniProt Q8NGK0)
T17 sequence (whole entry): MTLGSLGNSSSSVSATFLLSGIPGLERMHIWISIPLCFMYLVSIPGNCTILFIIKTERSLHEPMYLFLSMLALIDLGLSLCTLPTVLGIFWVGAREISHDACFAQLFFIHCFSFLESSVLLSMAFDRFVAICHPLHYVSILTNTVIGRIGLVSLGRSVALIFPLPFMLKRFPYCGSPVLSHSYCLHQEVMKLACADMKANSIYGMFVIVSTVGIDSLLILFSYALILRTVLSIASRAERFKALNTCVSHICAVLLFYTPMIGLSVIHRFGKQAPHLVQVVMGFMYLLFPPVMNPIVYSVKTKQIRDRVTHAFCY
Outline: as §1

[18] = target: T18, OR51I1 (Homo sapiens) (UniProt Q9H343)
T18 sequence (whole entry): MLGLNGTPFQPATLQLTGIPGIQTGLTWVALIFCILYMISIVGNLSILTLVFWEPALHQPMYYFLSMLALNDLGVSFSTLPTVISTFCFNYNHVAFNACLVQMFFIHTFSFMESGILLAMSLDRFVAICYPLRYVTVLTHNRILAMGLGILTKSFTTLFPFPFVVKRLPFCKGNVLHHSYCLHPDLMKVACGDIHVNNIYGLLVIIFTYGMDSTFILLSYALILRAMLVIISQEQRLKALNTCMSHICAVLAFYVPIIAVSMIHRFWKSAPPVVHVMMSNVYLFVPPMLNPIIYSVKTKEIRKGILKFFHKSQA
Outline: as §1

Measured: odorant receptor agonist call;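 also: active if original authors judged signal statistically different from baseline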

CC(CO)CS (stereo not drawn)
inactive: [1] | [2] | [3] | [4] | [5] | [6] | [7] | [8] | [9] | [10] | [11] | [12] | [13] | [14] | [15] | [16] | [17] | [18]
